Assay results from ChEMBL document CHEMBL2424587, “Antiproliferative activity of abietane diterpenoids against human tumor cells” (J Nat Prod, 2013).
Active and inactive are the calls of the source. The calls are words filed in the database; no cut-off is given here.

Legend:
[1] = tested on: HL-60; assay: Induction of apoptosis in human HL60 cells after 24 hrs by flow cytometry in presence of MEK2 inhibitor U0126; type: functional, cell-based
[2] = tested on: HL-60; assay: Induction of apoptosis in human HL60 cells after 24 hrs by flow cytometry in presence of JNK/SAPK inhibitor SP600125; type: functional, cell-based
[3] = tested on: HL-60; assay: Induction of ROS-mediated cell death in human HL60 cells preincubated for 2 hrs in presence of NAC; type: functional, cell-based
Procedure, shortened: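 Antioxidant test in HL-60 cells: NAC 10 mM added with the diterpene, or NAC and diterpene preincubated together for 2 h before addition to cells; cell death then measured.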

[4] = tested on: HL-60; assay: Induction of apoptosis in human HL60 cells after 24 hrs by flow cytometry in presence of MEK1 inhibitor PD98059; type: functional, cell-based
[5] = tested on: HL-60; assay: Induction of intracellular ROS generation in human HL60 cells at 3 uM after 15 mins to 4 hrs by flow cytometry; type: functional, cell-based
Procedure, shortened: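 HL-60 cells given 3 μM diterpene for the indicated times, then loaded with H2-DCF-DA. Fluorescence of oxidized H2DCF was measured by flow cytometry. Three independent experiments.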

[6] = tested on: HL-60; assay: Induction of apoptosis in human HL60 cells assessed as reduction in mitochondrial membrane potential at 3 uM after 24 hrs by JC-1 staining-based flow cytometry; type: functional, cell-based
Procedure, shortened: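 ΔΨm in HL-60 cells after 24 h at 3 μM assessed by JC-1 fluorescence on flow cytometry; two separate experiments, each in triplicate.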

[7] = tested on: HL-60; assay: Induction of apoptosis in human HL60 cells assessed as reduction in mitochondrial membrane potential at 3 uM after 24 hrs by JC-1 staining-based flow cytometry in presence of cyclosporin A; type: functional, cell-based
Procedure, shortened: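 HL-60 cells exposed to 3 μM diterpene for 24 h alongside permeability transition pore inhibitors cyclosporin A (25 μM, 24 h) or bongkrekic acid (25−50 μM, 24 h). Apoptosis was scored by flow cytometry. Mitochondrial membrane potential was read by JC-1 fluorescence on flow cytometry.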

[8] = tested on: HL-60; assay: Induction of apoptosis in human HL60 cells assessed as hypodiploid cells after 24 hrs by flow cytometry in presence of caspase-8 inhibitor Z-IETD-FMK; type: functional, cell-based
Procedure, shortened: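 HL-60 cells pretreated 1 h with caspase inhibitor, then given diterpene for 24 h; hypodiploid cells counted by flow cytometry; mean ± SE of three independent experiments in triplicate.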

[9] = tested on: HL-60; assay: Induction of apoptosis in human HL60 cells assessed as procaspase-9 cleavage at 3 uM after 24 hrs by immunoblotting analysis; type: functional, cell-based
Procedure, shortened: (§1)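 HL-60 cells treated 24 h with 3 μM; immunoblots of lysates probed with antibodies that recognize both pro-caspases and cleaved caspases, and for PARP.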

[10] = tested on: HL-60; assay: Induction of apoptosis in human HL60 cells assessed as accumulation at sub-G1 phase at 3 uM after 24 hrs by AnnexinV-FITC/propidium iodide staining-based flow cytometry (reference value: 4%)
[11] = tested on: HL-60; assay: Induction of apoptosis in human HL60 cells after 24 hrs by flow cytometry in presence of p38 MAPK inhibitor SB203580 (reference value: 15.1 +/- 3.8%); type: functional
[12] = tested on: HL-60; assay: Induction of apoptosis in human HL60 cells assessed as procaspase-7 cleavage at 3 uM after 24 hrs by immunoblotting analysis; type: functional, cell-based; procedure, shortened: as §1
[13] = tested on: HL-60; assay: Induction of apoptosis in human HL60 cells assessed as abundant vacuoles at 3 uM after 24 hrs by transmission electron microscopy; type: functional, cell-based
Procedure, shortened: (§2)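 HL-60 cells incubated 24 h with 3 μM compound and examined by transmission electron microscopy for ultrastructural changes.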

[14] = tested on: HL-60; assay: Induction of apoptosis in human HL60 cells assessed as dense perinuclear condensation at 3 uM after 24 hrs by transmission electron microscopy; type: functional, cell-based; procedure, shortened: as §2
[15] = tested on: HL-60; assay: Induction of apoptosis in human HL60 cells assessed as fragmented and/or condensed nuclei at 3 uM after 24 hrs by transmission electron microscopy; type: functional, cell-based; procedure, shortened: as §2
[16] = tested on: HL-60; assay: Cell cycle arrest in human HL60 cells assessed as accumulation at G2-M phase at 3 uM after 24 hrs by […]propidium iodide staining-based flow cytometry (reference value: 4%); type: functional
[17] = tested on: HL-60; assay: Cell cycle arrest in human HL60 cells assessed as accumulation at G1 phase at 3 uM after 24 hrs by […]propidium iodide staining-based flow cytometry (reference value: 43%); type: functional
[18] = tested on: HL-60; assay: Induction of ROS-mediated cell death in human HL60 cells at 3 uM after 15 mins to 4 hrs by flow cytometry in presence of NAC; type: functional, cell-based
[19] = tested on: HL-60; assay: Induction of apoptosis in human HL60 cells assessed as decrease in Bcl-2 level by Western blotting analysis; type: functional, cell-based
Procedure, shortened: (§3)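 HL-60 cells incubated with the diterpene; whole-cell lysates probed by Western blot for Bcl-2 family proteins, with β-actin as loading control.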

[20] = tested on: HL-60; assay: Induction of apoptosis in human HL60 cells assessed as decrease in Bax level by Western blotting analysis; type: functional, cell-based; procedure, shortened: as §3

Structure (SMILES)	Activity [1]	Activity [2]	Activity [3]	Activity [4]	Activity [5]	Activity [6]	Activity [7]	Activity [8]	Activity [9]	Activity [10]	Activity [11]	Activity [12]	Activity [13]	Activity [14]	Activity [15]	Activity [16]	Activity [17]	Activity [18]	Activity [19]	Activity [20]
COc1ccc(C(=O)OC2=C(C(C)C)C(=O)C3=C(C2=O)[C@@]2(C)CCCC(C)(C)[C@@H]2[C@H](O)[C@H]3OC(C)=O)cc1	Active	Active	inactive	Active	inactive	Active	Active	Active	Active	8%										
CC(=O)O[C@H]1C2=C(C(=O)C(OC(=O)c3ccccc3)=C(C(C)C)C2=O)[C@@]2(C)CCCC(C)(C)[C@@H]2[C@@H]1OC(=O)c1ccccc1	Active	Active	inactive	Active		Active	Active	inactive	Active		Active	Active	Active	Active	Active	16%	30%	inactive		
CC(=O)O[C@H]1C2=C(C(=O)C(OC(=O)c3ccc(Cl)cc3)=C(C(C)C)C2=O)[C@@]2(C)CCCC(C)(C)[C@@H]2[C@@H]1O			inactive			Active	Active	Active	Active	9%	Active							inactive	Active	Active
